Experimental data gathered from unrelated publications.
Compare with care: the assays were run in different laboratories.
Target: Dual specificity tyrosine-phosphorylation-regulated kinase 1A (DYRK1A, Homo sapiens, UniProt Q13627)

With `CCC1(CC)NC(=O)c2c(c3ccc(Cl)c(Cl)c3n2C)C1C#N` (stereo not drawn) the ΔTm was 0.7 °C (thermal stability, DSF; 10 µM).
With `O=C(O)c1ccc2c(c1)nc(NCCc1cccc(F)c1)c1ccncc12` the remaining activity was 8% (enzyme activity, inhibitor, radiometric; 1 µM).
For `CN([C@@H]1CCc2c(CC(=O)O)c3cc(S(C)(=O)=O)ccc3n2C1)S(=O)(=O)c1ccc(F)cc1`, the remaining binding was 81% (cell-free assay, competition with immobilised ligand; 1 µM).
For `Cn1c2c(c3ccc(Cl)c(Cl)c31)C(C#N)C(C)(C)NC2=O` (stereo not drawn), the ΔTm was 3.2 °C (thermal stability, DSF; 10 µM).
The remaining activity of `O=C(O)c1ccc2c(c1)nc(Nc1ccccc1)c1ccncc12` is reported as 6% (enzyme activity, inhibitor, radiometric; 1 µM).
For `CNc1cccc2cc(C(=O)Nc3ccc(C(=O)O)cc3)c(=O)[nH]c12`, the inhibition was 28% (enzyme activity, inhibitor; 10 µM).
For `CNCc1ccccc1-c1csc([C@H](C)Nc2nc(C)nc3cc(OC)c(OC)cc23)c1`, the remaining binding was 80% (cell-free assay, competition with immobilised ligand; 1 µM).
With `N#Cc1cccc(Nc2nc3cc(C(=O)O)ccc3c3cnccc23)c1` the remaining activity was -1% (enzyme activity, inhibitor, radiometric; 1 µM).
For `COc1cc2ncnc(Nc3ccc(Oc4ccccc4)cc3C)c2cc1OC`, the inhibition was -1% (enzyme activity, inhibitor; 1 µM).
`CC1=C(C#N)[C@@H](c2ccc3[nH]nc(C)c3c2)C(C#N)=C(c2ccc(Cl)cc2)N1` has a remaining binding of 100% (cell-free assay, competition with immobilised ligand; 1 µM).
With `CC/C(=N\NC(=O)NCc1cccc(O)c1)c1ccc(O)c(C)c1O` the inhibition was -4.7% (enzyme activity, inhibitor; 0.1 µM).
The remaining signal of `O=C1NC(=O)c2cc(Nc3ccc(F)cc3)c(Nc3ccc(F)cc3)cc21` is reported as 95.6% (cell-free assay; 0.5 µM).
`O=C(Nc1cccnn1)N1CC(C/C=C/c2cncc(Oc3ccc(C(F)(F)F)cn3)n2)C1` has a remaining binding of 75% (cell-free assay, competition with immobilised ligand; 1 µM).
For `O=C(O)c1ccc2c(c1)nc(NCCc1cccc(Cl)c1)c1ncncc12`, the remaining activity was 44% (enzyme activity, inhibitor, radiometric; 1 µM).
For `Cn1c2c(c3ccc(Cl)c(Cl)c31)C(C#N)C1(CCN(C(=O)OC(C)(C)C)CC1)NC2=O` (racemic), the ΔTm was -0.8 °C (thermal stability, DSF; 10 µM).
`COc1ccc2c(O[C@@H]3C[C@H]4C(=O)N[C@]5(C(=O)O)CC5/C=C\CCCCC[C@H](NC(=O)OC5CCCC5)C(=O)N4C3)cc(-c3csc(NC(=O)C(C)C)n3)nc2c1C` (stereo partly drawn) gave a remaining binding of 79% (cell-free assay, competition with immobilised ligand; 1 µM).
With `COc1cc(Nc2c(C#N)cnc3cc(OCCCN4CCN(C)CC4)c(OC)cc23)c(Cl)cc1Cl` the remaining signal was 99.4% (cell-free assay; 0.5 µM).
The remaining binding of `Cc1c[nH]c2nccc(Oc3c(F)cc(Nc4cc(Cl)nc(N)n4)cc3F)c12` is reported as 88% (cell-free assay, competition with immobilised ligand; 0.1 µM).
The remaining signal of `N#CCCc1ccc2c(c1)-c1[nH]c3ccc([N+](=O)[O-])cc3c1CC(=O)N2` is reported as 85.9% (cell-free assay; 0.5 µM).
With `Cn1cnc(Br)c1C1=CN(c2ncnc3[nH]cnc23)CCS1` the inhibition was 99.2% (enzyme activity, inhibitor, radiometric; 2 µM).
The remaining binding of `COCCOc1nc(-c2ccc(Cl)nc2)nc2c1CN(C(=O)c1ncn3ccccc13)CC2` is reported as 78% (cell-free assay, competition with immobilised ligand; 0.1 µM).
`O=C(O)c1ccc2c(c1)nc(Nc1ccc(F)c(Cl)c1)c1ncncc12` gave a remaining activity of 1% (enzyme activity, inhibitor, radiometric; 1 µM).
`Cc1cc(-n2nc(Cc3cc(F)cc(C(F)(F)F)c3)nc2C)ccc1C(N)=O` gave a remaining binding of 92% (cell-free assay, competition with immobilised ligand; 1 µM).
For `CN(C)C1CCN(CC#Cc2nn(C3CCCC3)c3nc(NCc4ccccc4)ncc23)C1` (stereo not drawn), the inhibition was 2% (enzyme activity, inhibitor, FRET; 10 µM).
For `CCN1/C(=C/C(C)=O)Sc2ccc(OC)cc21`, the remaining signal was 28.9% (cell-free assay; 0.5 µM).
The remaining activity of `O=C(O)c1ccc2c(c1)nc(Nc1ccc(Cl)cc1)c1ccncc12` is reported as 2% (enzyme activity, inhibitor, radiometric; 1 µM).
With `Nc1ncnc2occ(-c3ccc(NC(=O)Nc4cc(C(F)(F)F)ccc4F)cc3)c12` the remaining signal was 58% (cell-free assay; 20 µM).
`Cn1c2c(Cl)c(Cl)ccc2c2cc[nH]c(=O)c21` gave a ΔTm of 2.6 °C (thermal stability, DSF; 10 µM).
With `COc1cccc(CCNc2nc3cc(C(=O)O)ccc3c3cncnc23)c1` the remaining activity was 40% (enzyme activity, inhibitor, radiometric; 1 µM).
The remaining signal of `Cc1ccc(NC(=O)c2ccc(C)c(C(F)(F)F)c2)cc1C#Cc1nn(C2CCC(O)CC2)c2ncnc(N)c12` (stereo not drawn) is reported as 95% (cell-free assay; 10 µM).
